Assay results from ChEMBL document CHEMBL1128547, “Selective inhibitors of Candida albicans dihydrofolate reductase: activity and selectivity of 5-(arylthio)-2,4-diaminoquinazolines” (J Med Chem, 1995).
Values after ≈ are worked out from the molar mass of the structure shown.

Legend:
[1] = system: Candida albicans; assay: Minimum inhibitory concentration required to inhibit Candida albicans (in vitro); assay type: functional
Method in brief: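 Broth dilution in defined medium (NH4Cl, K2HPO4, MgSO4, sodium citrate, PIPES, biotin, glucose; pH 7.1), strain P712 from frozen log-phase stocks. Inoculum 4500 CFU per 3 mL tube, final drug 50–0.01 μg/mL, or microtiter wells (0.05 mL) with 4-fold dilutions. 28 °C, 160 rpm, 20–24 h.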

[2] = system: Candida albicans; assay: Ratio of I50 evaluated for inhibition of DHFR in humans to Candida albicans
Method in brief: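 Selectivity index is the human DHFR I50 divided by the C. albicans DHFR I50. The C. albicans enzyme (E. coli-expressed, 0.2 nM) was run in 0.1 M imidazole chloride, pH 6.4. Recombinant human enzyme (2 nM) was run in 50 mM Sorenson's phosphate, pH 7.0. Enzyme, NADPH and inhibitor were preincubated 2 min before substrate was added. I50 came from linear regression of % inhibition of steady-state velocity vs log concentration.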

SMILES | MIC [1] | Selectivity index [2]
CCOc1ccc2nc(N)nc(N)c2c1Sc1ccc(C(C)(C)C)cc1 | 1 µg/mL (≈ 2.71 µM) | –
CC(C)(C)c1ccc(Sc2cccc3nc(N)nc(N)c23)cc1 | 0.1 µg/mL (≈ 0.308 µM) | –
CCN(CC)c1ccc(Sc2cccc3nc(N)nc(N)c23)cc1 | 2.5 µg/mL (≈ 7.36 µM) | –
COc1cc(NCc2ccc3nc(N)nc(N)c3c2C)cc(OC)c1OC [TRIMETREXATE] | > 50 µg/mL | –
Nc1nc(N)c2c(Sc3cccc(Cl)c3)cccc2n1 | 0.5 µg/mL (≈ 1.65 µM) | 6
CCCCCCc1ccc(Sc2cccc3nc(N)nc(N)c23)cc1 | 50 µg/mL (≈ 142 µM) | –
N#Cc1ccc(Sc2cccc3nc(N)nc(N)c23)cc1 | > 50 µg/mL | 100
CCC(C)(C)c1ccc(Sc2cccc3nc(N)nc(N)c23)cc1 | 10 µg/mL (≈ 29.5 µM) | 10
COc1cccc(Sc2cccc3nc(N)nc(N)c23)c1 | 0.25 µg/mL (≈ 0.838 µM) | –
Nc1nc(N)c2c(Sc3ccc(N4CCOCC4)cc3)cccc2n1 | > 50 µg/mL | –
CC(C)(C)c1ccc(Sc2c(N)ccc3nc(N)nc(N)c23)cc1 | 5 µg/mL (≈ 14.7 µM) | –
COc1ccc(Sc2cccc3nc(N)nc(N)c23)cc1 | 0.25 µg/mL (≈ 0.838 µM) | –
Nc1nc(N)c2c(Sc3ccc(Cl)cc3)cccc2n1 | 0.5 µg/mL (≈ 1.65 µM) | –
Cc1ccc(Sc2cccc3nc(N)nc(N)c23)cc1 | 0.25 µg/mL (≈ 0.885 µM) | –
COc1ccc(OC)c(Cc2cnc3nc(N)nc(N)c3c2C)c1 [PIRITREXIM] | > 10 µg/mL | –
CCc1nc(N)nc(N)c1-c1ccc(Cl)cc1 [PYRIMETHAMINE] | > 50 µg/mL | –

SMILES | MIC [1] | Selectivity index [2]
Nc1nc(N)c2c(Sc3ccccc3Cl)cccc2n1 | 1 µg/mL (≈ 3.3 µM) | 2
COc1ccc(Sc2cccc3nc(N)nc(N)c23)cc1OC | > 50 µg/mL | 79
Nc1nc(N)c2c(Sc3ccc(Br)cc3)cccc2n1 | 0.25 µg/mL (≈ 0.72 µM) | 100
Nc1nc(N)c2c(Sc3ccccc3)cccc2n1 | 0.05 µg/mL (≈ 0.186 µM) | –
COc1cc(Cc2cnc(N)nc2N)cc(OC)c1OC [TRIMETHOPRIM] | > 50 µg/mL | –
Nc1nc(N)c2c(Sc3ccc(F)cc3)cccc2n1 | 0.25 µg/mL (≈ 0.873 µM) | 40
CC(C)c1ccc(Sc2cccc3nc(N)nc(N)c23)cc1 | 0.25 µg/mL (≈ 0.805 µM) | –
Nc1nc(N)c2c(Sc3ccc(C4CCCCC4)cc3)cccc2n1 | 1 µg/mL (≈ 2.85 µM) | > 200
COc1ccccc1Sc1cccc2nc(N)nc(N)c12 | 10 µg/mL (≈ 33.5 µM) | 4
Nc1nc(N)c2c(Sc3ccc(C(F)(F)F)cc3)cccc2n1 | 25 µg/mL (≈ 74.3 µM) | 5
Nc1ccc(Sc2cccc3nc(N)nc(N)c23)cc1 | 2.5 µg/mL (≈ 8.82 µM) | 5
CC(C)(C)c1ccc(Sc2c(C#N)ccc3nc(N)nc(N)c23)cc1 | > 5 µg/mL | –
Nc1nc(N)c2c(Sc3ccc(O)cc3)cccc2n1 | 10 µg/mL (≈ 35.2 µM) | 5
COc1cc(Sc2cccc3nc(N)nc(N)c23)cc(OC)c1OC | 5 µg/mL (≈ 13.9 µM) | –
Nc1nc(N)c2c(Sc3ccc([N+](=O)[O-])cc3)cccc2n1 | 50 µg/mL (≈ 160 µM) | 100
CC(C)COc1ccc2nc(N)nc(N)c2c1Sc1ccc(C(C)(C)C)cc1 | 0.8 µg/mL (≈ 2.02 µM) | 10
